# Publication PMC10906133 (Journal of Enzyme Inhibition and Medicinal Chemistry, 2024)
# What was measured:
# [1] = test system: iNOS, COX2, IL-6 and TNF-α protein expression; experiment: Western blot of inflammatory protein expression in LPS-treated RAW264.7 cells; type: cell-based; conditions: RAW264.7, 2, 1, 0.5 µM 1 h, then LPS 500 ng/mL 24 h
# How it was run: (§1)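 RAW264.7 cells (2 × 10^6/well) were cultured overnight, pretreated 1 h with test compound at 2, 1 or 0.5 µM, then stimulated with LPS 0.5 µg/mL. Lysis was in RIPA, followed by SDS-PAGE and PVDF transfer. Primary antibodies (1:1000) were applied overnight at 4 °C, then HRP secondary for 1 h, with ECL detection and β-actin reference. Three repeats; densitometry given as mean ± SD.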
# [2] = test system: phosphorylation of IκB and p65 (NF-κB signalling pathway); experiment: Western blot of NF-κB signalling pathway in LPS-treated RAW264.7 cells; type: cell-based; conditions: RAW264.7, 2, 1, 0.5 µM 1 h, then LPS 500 ng/mL 30 min
# How it was run: as §1
# [3] = test system: p-p38, p-ERK and p-JNK (MAPK signalling pathway); experiment: Western blot of MAPKs signalling pathway in LPS-treated RAW264.7 cells; type: cell-based; conditions: RAW264.7, 2, 1, 0.5 µM 1 h, then LPS 500 ng/mL 30 min
# [4] = test system: DSS-induced acute colitis in mice; experiment: DSS-induced acute colitis model in mice; type: in vivo, C57BL/6 mice; conditions: for MPO in colon tissue: day 7, E2 20 mg/kg, sulfasalazine 200 mg/kg, oral
# How it was run: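 Male C57BL/6 mice (16–18 g; n=10 per group) received 5% (wt/vol) DSS in drinking water on days 1–7. Test compound (10 or 20 mg/kg) or sulfasalazine 200 mg/kg was given by gavage in 0.5% CMC-Na on days 1–7; control groups received vehicle. Weight, stool and DAI were scored daily. On day 8: serum ELISA (TNF-α, IL-1β, IL-6), colon length, histology, and colon MPO. Values are mean ± SEM.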
Structure (SMILES),"Expression of iNOS, COX2, IL-6 and TNF-α protein [1]",Phosphorylation of IκB and p65 proteins [2],"Expression of p-p38, p-ERK and p-JNK [3]","DSS treatment-induced shortening of colon length ([4]; 5% DSS days 1-7, oral E2 10 and 20 mg/kg)","Histopathological symptoms of colon ([4]; 5% DSS days 1-7, oral E2, vs model group)","Levels of COX-2, p-NF-κB and p-Stat3 expression in colon (Western blot) ([4]; DSS-treated mice, oral E2)","Levels of TNF-α, IL-1β and IL-6 in serum (ELISA) ([4]; DSS-treated mice, oral E2)","mRNA expression levels of TNF-α, IL-1β, IL-6, iNOS, COX-2 and TLR4 in colon tissue ([4]; DSS-treated mice, oral E2, RT-qPCR)",MPO in colon tissue [4]
C#CCOc1ccc(/C=C/c2cc(OC)cc(OC)c2-c2cnnn2C(=O)NCCC)cc1 [E2],significantly inhibited,inhibited,"inhibits the expression of p-p38, p-ERK, and p-JNK in a dose-dependent manner",significantly attenuated,significantly improved these symptoms,decreased,significantly decreased,alleviated,significantly reduced
"O=C(O)c1cc(/N=N/c2ccc(S(=O)(=O)Nc3ccccn3)cc2)ccc1O [sulfasalazine, Sulfasalazine, reference compound]",–,–,–,–,–,–,–,–,significantly reduced
